Activity calls are given as the source filed them. The calls are words filed in the database; no cut-off is given here.
Experiments:
[1] = system: T47D; assay: Antiproliferative activity against human T47D cells assessed as cell growth inhibition at 0.4 to 100 uM after 6 days by XTT assay; assay type: cell-based; conditions: human, t47d, 144 h, 100 µM; dose 0.4-100 µM, time 6 day
How it was run: (§1)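 Cells grown in RPMI with 10% FBS, 2 mM L-glutamine, penicillin/streptomycin and 1% non-essential amino acids. Seeded at 5 x 10³ cells/well and left 24 h at 37 °C, then treated at 100 μM to 0.4 μM. Exposure 6 days at 37 °C with fresh treatment medium every 48 h. Doxorubicin 10 μM and DMSO 0.01% served as controls. XTT with 1.25% PMS for 2 h; absorbance at 450 minus 650 nm, as % viable versus DMSO. Curves fitted by four-parameter non-linear regression. Mean ± SEM, n = 3/concentration, ≥3 independent experiments.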

[2] = system: T47D; assay: Cytotoxicity against human T47D cells assessed as induction of cell morphological changes at 100 uM by inverted microscopic analysis; assay type: cell-based
How it was run: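 T47D cells, cultured and treated as in the 6-day XTT proliferation assay, were photographed for morphology after exposure at 100 μM and compared with control cultures.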

[3] = target: T1, Alpha-1A adrenergic receptor (Homo sapiens, UniProt P35348); assay: Inhibition of human alpha1A adrenergic receptor at 10 uM
T1 sequence (P35348 whole entry): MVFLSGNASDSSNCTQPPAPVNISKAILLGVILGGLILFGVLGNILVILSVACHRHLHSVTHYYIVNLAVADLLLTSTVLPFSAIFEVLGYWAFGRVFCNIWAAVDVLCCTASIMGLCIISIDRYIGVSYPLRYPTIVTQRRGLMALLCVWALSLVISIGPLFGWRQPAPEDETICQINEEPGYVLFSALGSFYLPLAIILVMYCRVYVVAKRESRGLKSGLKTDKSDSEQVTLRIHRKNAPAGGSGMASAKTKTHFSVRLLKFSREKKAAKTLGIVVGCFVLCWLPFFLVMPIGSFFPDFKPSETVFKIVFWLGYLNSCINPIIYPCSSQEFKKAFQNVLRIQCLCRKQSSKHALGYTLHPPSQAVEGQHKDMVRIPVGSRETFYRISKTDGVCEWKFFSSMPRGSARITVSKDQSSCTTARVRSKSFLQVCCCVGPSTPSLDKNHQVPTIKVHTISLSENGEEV

[4] = target: T2, D(4) dopamine receptor (Homo sapiens, UniProt P21917); assay: Inhibition of human dopamine D4.4 receptor at 10 uM
T2 sequence (P21917 whole entry): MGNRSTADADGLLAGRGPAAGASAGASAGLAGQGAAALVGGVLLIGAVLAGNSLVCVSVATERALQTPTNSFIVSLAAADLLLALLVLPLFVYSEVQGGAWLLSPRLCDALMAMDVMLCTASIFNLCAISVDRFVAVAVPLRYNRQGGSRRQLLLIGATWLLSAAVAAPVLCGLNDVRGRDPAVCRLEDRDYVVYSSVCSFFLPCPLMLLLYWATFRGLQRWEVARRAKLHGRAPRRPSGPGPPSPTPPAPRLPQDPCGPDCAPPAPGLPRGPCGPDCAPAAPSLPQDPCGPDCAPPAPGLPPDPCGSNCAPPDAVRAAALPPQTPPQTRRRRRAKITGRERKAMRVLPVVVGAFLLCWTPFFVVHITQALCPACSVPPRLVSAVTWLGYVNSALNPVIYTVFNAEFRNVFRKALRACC

[5] = Inhibition of rat L-type calcium channel (diltiazem site) at 10 uM
[6] = target: Voltage-gated inwardly rectifying potassium channel KCNH2 (Homo sapiens, UniProt Q12809); assay: Inhibition of human ERG at 10 uM
[7] = target: Mu-type opioid receptor (Homo sapiens, UniProt P35372); assay: Inhibition of human mu-opioid receptor at 10 uM
[8] = system: MDA-MB-231; assay: Antiproliferative activity against human MDA-MB-231 cells assessed as cell growth inhibition at 0.4 to 100 uM after 6 days by XTT assay; assay type: cell-based; conditions: mda-mb-231, 144 h, dose 0.4-100 µM, time 6 day; how it was run: as §1
[9] = system: MCF7; assay: Antiproliferative activity against human MCF7 cells assessed as cell growth inhibition at 0.4 to 100 uM after 6 days by XTT assay; assay type: cell-based; conditions: mcf7, 144 h, dose 0.4-100 µM, time 6 day; how it was run: as §1
[10] = target: D(2) dopamine receptor (Homo sapiens, UniProt P14416); assay: Inhibition of human dopamine D2S receptor at 10 uM
[11] = target: T3, Transient receptor potential cation channel subfamily V member 6 (Homo sapiens) (UniProt Q9H1D0); assay: Inhibition of human TRPV6 expressed in HEK293 cells assessed as reduction in cadmium induced cytotoxicity by measuring increase in cell survival at 10 uM incubated for 24 hrs by XTT assay; assay type: cell-based
T3 sequence (whole entry): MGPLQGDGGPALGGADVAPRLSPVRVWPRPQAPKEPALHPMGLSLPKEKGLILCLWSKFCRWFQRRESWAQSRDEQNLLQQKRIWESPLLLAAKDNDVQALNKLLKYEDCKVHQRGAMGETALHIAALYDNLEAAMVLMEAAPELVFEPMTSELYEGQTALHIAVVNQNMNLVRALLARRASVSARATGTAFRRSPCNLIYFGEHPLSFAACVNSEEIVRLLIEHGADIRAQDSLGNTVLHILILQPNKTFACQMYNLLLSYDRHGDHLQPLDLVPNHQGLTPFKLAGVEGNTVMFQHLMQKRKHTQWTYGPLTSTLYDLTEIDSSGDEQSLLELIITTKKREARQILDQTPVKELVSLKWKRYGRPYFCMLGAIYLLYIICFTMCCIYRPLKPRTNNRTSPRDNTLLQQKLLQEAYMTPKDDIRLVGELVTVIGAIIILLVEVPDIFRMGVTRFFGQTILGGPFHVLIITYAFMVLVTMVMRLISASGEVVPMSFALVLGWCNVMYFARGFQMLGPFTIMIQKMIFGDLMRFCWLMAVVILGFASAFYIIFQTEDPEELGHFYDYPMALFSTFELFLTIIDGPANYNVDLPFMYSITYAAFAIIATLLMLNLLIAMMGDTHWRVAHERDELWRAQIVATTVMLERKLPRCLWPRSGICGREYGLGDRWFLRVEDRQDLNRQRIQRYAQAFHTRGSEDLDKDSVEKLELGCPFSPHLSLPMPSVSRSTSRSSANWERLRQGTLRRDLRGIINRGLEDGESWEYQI
How it was run: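 HEK293 wt or HEK-hTRPV6 cells in DMEM with 10% FBS, glutamine, penicillin/streptomycin and non-essential amino acids. Seeded at 1.5 x 10⁴ cells/well and left 24 h, then given CdCl2 at 50 to 0.05 µM with or without test compound at 1.0 or 10 µM; blank was 0.01% DMSO. Incubation 24 h at 37 °C. XTT/PMS read for 2 h at A450−A650, as % viable versus blank. n = 4/concentration, 2 independent experiments.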

Sequence of Voltage-gated inwardly rectifying potassium channel KCNH2 (Q12809 whole entry): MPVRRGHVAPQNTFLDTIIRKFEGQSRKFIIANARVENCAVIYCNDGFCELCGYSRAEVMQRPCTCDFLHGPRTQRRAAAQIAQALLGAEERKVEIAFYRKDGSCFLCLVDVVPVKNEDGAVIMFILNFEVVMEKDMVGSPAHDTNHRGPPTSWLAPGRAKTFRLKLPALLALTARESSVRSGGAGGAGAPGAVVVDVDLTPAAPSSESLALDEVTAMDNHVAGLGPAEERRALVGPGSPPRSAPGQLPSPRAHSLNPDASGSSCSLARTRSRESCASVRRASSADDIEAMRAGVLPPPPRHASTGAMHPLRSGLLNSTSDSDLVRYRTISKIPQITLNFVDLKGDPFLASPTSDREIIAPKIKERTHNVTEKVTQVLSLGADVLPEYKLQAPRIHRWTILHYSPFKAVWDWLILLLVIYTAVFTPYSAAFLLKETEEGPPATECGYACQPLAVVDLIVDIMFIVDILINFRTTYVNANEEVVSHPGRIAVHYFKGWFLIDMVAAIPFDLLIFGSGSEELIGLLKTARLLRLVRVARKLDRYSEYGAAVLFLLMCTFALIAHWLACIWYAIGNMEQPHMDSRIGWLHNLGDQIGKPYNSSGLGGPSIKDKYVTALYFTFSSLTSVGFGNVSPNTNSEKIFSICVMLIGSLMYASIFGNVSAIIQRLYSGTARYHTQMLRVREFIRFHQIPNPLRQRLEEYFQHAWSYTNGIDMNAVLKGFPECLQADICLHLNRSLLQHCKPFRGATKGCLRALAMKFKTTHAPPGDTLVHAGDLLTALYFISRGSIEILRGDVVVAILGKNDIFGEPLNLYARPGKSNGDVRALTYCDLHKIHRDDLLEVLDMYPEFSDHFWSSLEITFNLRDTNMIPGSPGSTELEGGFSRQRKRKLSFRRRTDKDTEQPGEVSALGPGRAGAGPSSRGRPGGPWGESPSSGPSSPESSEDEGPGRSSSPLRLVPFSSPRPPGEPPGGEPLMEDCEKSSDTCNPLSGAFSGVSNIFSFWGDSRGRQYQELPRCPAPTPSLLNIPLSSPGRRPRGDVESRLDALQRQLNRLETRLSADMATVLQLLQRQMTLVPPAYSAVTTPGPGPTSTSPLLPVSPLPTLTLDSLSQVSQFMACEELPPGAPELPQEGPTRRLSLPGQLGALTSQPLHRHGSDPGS
Sequence of D(2) dopamine receptor (P14416 whole entry): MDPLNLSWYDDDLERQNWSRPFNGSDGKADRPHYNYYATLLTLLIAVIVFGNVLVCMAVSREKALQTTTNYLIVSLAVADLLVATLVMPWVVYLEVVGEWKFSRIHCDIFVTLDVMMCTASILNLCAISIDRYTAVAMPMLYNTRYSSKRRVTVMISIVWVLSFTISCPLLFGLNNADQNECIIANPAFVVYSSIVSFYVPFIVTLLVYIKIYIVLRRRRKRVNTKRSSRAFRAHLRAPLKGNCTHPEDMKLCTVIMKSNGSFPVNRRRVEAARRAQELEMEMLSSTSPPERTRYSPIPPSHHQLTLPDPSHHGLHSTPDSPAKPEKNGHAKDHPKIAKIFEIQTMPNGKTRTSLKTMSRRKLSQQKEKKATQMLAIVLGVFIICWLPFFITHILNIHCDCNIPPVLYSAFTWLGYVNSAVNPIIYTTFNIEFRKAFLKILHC
Sequence of Mu-type opioid receptor (P35372 whole entry): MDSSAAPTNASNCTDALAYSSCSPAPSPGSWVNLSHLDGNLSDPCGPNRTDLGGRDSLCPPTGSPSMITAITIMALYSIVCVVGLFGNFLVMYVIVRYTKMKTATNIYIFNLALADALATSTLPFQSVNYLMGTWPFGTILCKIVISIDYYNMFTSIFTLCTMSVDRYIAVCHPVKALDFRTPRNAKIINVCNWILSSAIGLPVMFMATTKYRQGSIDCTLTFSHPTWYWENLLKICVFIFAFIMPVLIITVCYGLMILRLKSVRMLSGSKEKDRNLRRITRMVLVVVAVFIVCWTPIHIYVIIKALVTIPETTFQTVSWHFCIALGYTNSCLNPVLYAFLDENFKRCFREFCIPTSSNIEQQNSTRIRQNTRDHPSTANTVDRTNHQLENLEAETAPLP

O=c1ccc(CN2CCN([C@H]3CC[C@@](O)(c4cccc(C(F)(F)F)c4)CC3)CC2)c[nH]1
Activity [1]: Non-Toxic
Activity [2]: Non-Toxic
inhibition (INH) [3]: Not Active
inhibition (INH) [4]: Not Active
inhibition (INH) [5]: Not Active
inhibition (INH) [6]: Not Active
inhibition (INH) [7]: Not Active
Activity [8]: Non-Toxic
Activity [9]: Non-Toxic
inhibition (INH) [10]: Not Active
inhibition [11]: Active
